Calls of active or inactive are those of the source. The calls are words filed in the database; no cut-off is given here.
Experiments:
Salmonella typhimurium [1] = assay: Antibacterial activity against Salmonella typhimurium ATCC14028 infected in mouse RAW264.7 cells assessed as reduction in intracellular bacterial growth incubated for 24 hrs in presence of gentamicin by CMFDA and DAPI staining based high-content screening method; type: functional, organism-based, Salmonella enterica subsp. enterica serovar Typhimurium; settings: Salmonella enterica, ATCC14028, RAW264.7, 24 h
In short: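 RAW264.7 seeded at 10^4 cells/well for 20 h, then infected at MOI 50 with RFP-expressing ATCC14028 (subcultured 2 h, OD600 0.6 ≈ 1.5×10^8 CFU/mL). After 1 h infection: 100 µg/mL gentamicin 1 h, then compound with 20 µg/mL gentamicin for 24 h. Stained with 2.5 µM CMFDA, fixed in 3.7% formaldehyde, DAPI nuclei; nuclei and intracellular bacteria counted by imaging, 10× objective.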

[2] = Selectivity ratio of CC50 for cytotoxicity against mouse RAW264.7 cells to EC50 for antibacterial activity against Salmonella typhimurium ATCC14028 infected in mouse RAW264.7 cells; type: toxicity, cell-based; settings: read-out: Ratio CC50/EC50
[3] = Cytotoxicity against mouse RAW264.7 cells assessed as reduction in cell viability incubated for 24 hrs by MTT assay; type: toxicity, cell-based
In short: (§1)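 Cells seeded at 10^5 cells/mL, grown 20 h at 37°C, 5% CO2, then exposed to compound for 24 h. Medium replaced with 0.5 mg/mL MTT for 1 h, formazan dissolved in DMSO, absorbance read at 570 nm; CC50 calculated. HT-29 and HCT-116 kept in McCoy's 5A with 10% FBS, THP-1 in RPMI 1640 with 10% FBS, others in DMEM with 10% FBS.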

Salmonella typhimurium [4] = assay: Antibacterial activity against Salmonella typhimurium CGC18 infected in mouse RAW264.7 cells assessed as reduction in intracellular bacterial growth incubated for 24 hrs in presence of gentamicin by CFU assay; settings: Salmonella enterica, CGC18, RAW264.7, 24 h
Salmonella typhimurium [5] = assay: Antibacterial activity against Salmonella typhimurium ATCC14028 infected in mouse J774.1 cells assessed as reduction in intracellular bacterial growth incubated for 24 hrs in presence of gentamicin by CFU assay; type: functional, organism-based, Salmonella enterica subsp. enterica serovar Typhimurium; settings: Salmonella enterica, ATCC14028, J774.1, 24 h
In short: (§2)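 Host cells: HCT-116 and HT-29 in McCoy's 5A + 10% FBS; INT-407 and J774.1 in DMEM + 10% FBS. Bacteria were LB-grown, subcultured 2 h, and set to OD600 0.6. After 1 h infection, cells got 100 µg/mL gentamicin for 1 h, then compound for 24 h with 20 µg/mL gentamicin. Lysis was 0.1% Triton X-100, then plating and overnight colony counts; EC50 calculated.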

RAW264.7 = assay: Cytotoxicity against mouse RAW264.7 cells assessed as reduction in cell viability at 60 uM incubated for 24 hrs by MTT assay; type: toxicity, cell-based; settings: raw264.7, 24 h
Salmonella typhimurium [6] = assay: Antibacterial activity against Salmonella typhimurium ATCC14028 infected in macrophage-like human THP-1 cells assessed as reduction in intracellular bacterial growth incubated for 24 hrs in presence of gentamicin by CFU assay; type: functional, organism-based, Salmonella enterica subsp. enterica serovar Typhimurium; settings: Salmonella enterica, ATCC14028, THP-1, 24 h
In short: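 THP-1 cells in RPMI 1640 + 10% FBS, differentiated with 100 ng/mL PMA for 72 h. Cells were infected 1 h with LB-grown bacteria adjusted to OD600 0.6, given 100 µg/mL gentamicin for 1 h, then compound for 24 h in 20 µg/mL gentamicin.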

[7] = Cytotoxicity against human Intestine 407 cells assessed as reduction in cell viability incubated for 24 hrs in presence of gentamicin by MTT assay; type: functional; in short: as §1
Yersinia enterocolitica = assay: Antibacterial activity against Yersinia enterocolitica infected in mouse RAW264.7 cells assessed as reduction in intracellular bacterial growth incubated for 24 hrs in presence of gentamicin by CFU assay; type: functional, organism-based; settings: RAW264.7, 24 h
In short: (§3)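 Clinical isolate grown overnight (16-18 h) in BHI at 37°C with shaking, subcultured 1:100 for 2 h, pelleted, resuspended in PBS to OD600 0.6. RAW264.7 infected for 1 h, then 100 µg/mL gentamicin 1 h, then compound in medium with 20 µg/mL gentamicin for 24 h. Cells lysed in 0.1% Triton X-100, lysates serially diluted and plated, colonies counted after overnight growth; EC50 calculated.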

THP-1 [8] = assay: Cytotoxicity against monocytic human THP-1 cells assessed as reduction in cell viability incubated for 24 hrs in presence of gentamicin by MTT assay; type: functional; in short: as §1
Salmonella typhimurium [9] = assay: Antibacterial activity against Salmonella typhimurium ATCC14028 infected in human HCT-116 cells assessed as reduction in intracellular bacterial growth incubated for 24 hrs in presence of gentamicin by CFU assay; type: functional, organism-based, Salmonella enterica subsp. enterica serovar Typhimurium; settings: Salmonella enterica, ATCC14028, HCT-116, 24 h; in short: as §2
Salmonella typhimurium [10] = assay: Antibacterial activity against Salmonella typhimurium ATCC14028 infected in human HT-29 cells assessed as reduction in intracellular bacterial growth incubated for 24 hrs in presence of gentamicin by CFU assay; type: functional, organism-based, Salmonella enterica subsp. enterica serovar Typhimurium; settings: Salmonella enterica, ATCC14028, HT-29, 24 h; in short: as §2
Salmonella Typhi = assay: Antibacterial activity against Salmonella Typhi Ty2 infected in mouse RAW264.7 cells assessed as reduction in intracellular bacterial growth incubated for 24 hrs in presence of gentamicin by CFU assay; settings: Salmonella enterica, Ty2, RAW264.7, 24 h
Listeria monocytogenes = assay: Antibacterial activity against Listeria monocytogenes infected in mouse RAW264.7 cells assessed as reduction in intracellular bacterial growth incubated for 24 hrs in presence of gentamicin by CFU assay; type: functional, organism-based; settings: RAW264.7, 24 h; in short: as §3
Salmonella typhimurium [11] = assay: Antibacterial activity against Salmonella typhimurium ATCC14028 infected in human Intestine 407 cells assessed as reduction in intracellular bacterial growth incubated for 24 hrs in presence of gentamicin by CFU assay; type: functional, organism-based, Salmonella enterica subsp. enterica serovar Typhimurium; settings: Salmonella enterica, ATCC14028, Intestine 407, 24 h; in short: as §2
[12] = molecular target: D(2) dopamine receptor (Homo sapiens) (UniProt P14416); assay: Displacement of [3H]-labelled spiperone human recombinant D2 receptor expressed in CHO cells at 0.1 to 1 uM incubated for 2 hrs; type: cell-based; settings: dose 0.1-1 µM
In short: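 Contract radioligand binding: 20 µg human recombinant D2R from CHO cells incubated with [3H]spiperone, then compound added; pH 7.4 Tris-HCl, 2 h at 25°C.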

Salmonella typhimurium [13] = assay: Antibacterial activity against Salmonella typhimurium ATCC14028 infected in monocytic human THP-1 cells assessed as reduction in intracellular bacterial growth incubated for 24 hrs in presence of gentamicin by CFU assay; type: functional, organism-based, Salmonella enterica subsp. enterica serovar Typhimurium; settings: Salmonella enterica, ATCC14028, THP-1, 24 h
In short: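 Undifferentiated THP-1 cells in RPMI 1640 + 10% FBS. Cells were infected 1 h with LB-grown bacteria at OD600 0.6, given 100 µg/mL gentamicin for 1 h, then compound for 24 h with 20 µg/mL gentamicin.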

Salmonella typhimurium [14] = assay: Antibacterial activity against Salmonella typhimurium ATCC14028 infected in mouse RAW264.7 cells assessed as reduction in intracellular bacterial growth incubated for 24 hrs in presence of gentamicin by CFU assay; type: functional, organism-based, Salmonella enterica subsp. enterica serovar Typhimurium; settings: Salmonella enterica, ATCC14028, RAW264.7, 24 h
In short: (§4)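 RAW264.7 cells in DMEM + 10% FBS, seeded at 3×10^5 per well for 20 h. Bacteria were grown in LB for 16–18 h, subcultured 1:100 for 2 h, and brought to OD600 0.6 in PBS. After 1 h infection, cells got 100 µg/mL gentamicin for 1 h, then compound for 24 h with 20 µg/mL gentamicin.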

J774.1 = assay: Cytotoxicity against mouse J774.1 cells assessed as reduction in cell viability incubated for 24 hrs in presence of gentamicin by MTT assay; type: functional; in short: as §1
THP-1 [15] = assay: Cytotoxicity against macrophage-like human THP-1 cells assessed as reduction in cell viability incubated for 24 hrs in presence of gentamicin by MTT assay; type: functional
In short: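 THP-1 differentiated to macrophages with 100 ng/mL PMA for 72 h, then seeded at 10^5 cells/mL and grown 20 h. Compound added for 24 h; 0.5 mg/mL MTT for 1 h, formazan dissolved in DMSO, absorbance at 570 nm; CC50 calculated.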

Salmonella typhimurium [16] = assay: Antibacterial activity against Salmonella typhimurium ATCC14028 assessed as reduction in bacterial growth upto 64 uM incubated for 24 hrs by SpectraMax microplate reader analysis; type: functional, organism-based; settings: Salmonella enterica subsp. enterica serovar Typhimurium
In short: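 Overnight LB culture inoculated at 5×10^5 CFU/mL final into CAMHB or into DMEM with 10% FBS. Exposed to a range of concentrations at 37°C; growth followed by absorbance at 600 nm at set times over 24 h.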

Salmonella typhimurium [17] = assay: Antibacterial activity against ACSSuT-resistant Salmonella typhimurium NL10 infected in mouse RAW264.7 cells assessed as reduction in intracellular bacterial growth incubated for 24 hrs in presence of gentamicin by CFU assay; type: functional, organism-based, Salmonella enterica subsp. enterica serovar Typhimurium; settings: Salmonella enterica, NL10, RAW264.7, 24 h; in short: as §4
[18] = Cytotoxicity against mouse RAW264.7 cells assessed as reduction in cell viability incubated for 24 hrs by CMFDA and DAPI staining based high-content screening method; type: toxicity
HCT-116 = assay: Cytotoxicity against human HCT-116 cells assessed as reduction in cell viability incubated for 24 hrs in presence of gentamicin by MTT assay; type: functional; in short: as §1
HT-29 = assay: Cytotoxicity against human HT-29 cells assessed as reduction in cell viability incubated for 24 hrs in presence of gentamicin by MTT assay; type: functional; in short: as §1

Chain of D(2) dopamine receptor (Homo sapiens) (P14416 whole entry): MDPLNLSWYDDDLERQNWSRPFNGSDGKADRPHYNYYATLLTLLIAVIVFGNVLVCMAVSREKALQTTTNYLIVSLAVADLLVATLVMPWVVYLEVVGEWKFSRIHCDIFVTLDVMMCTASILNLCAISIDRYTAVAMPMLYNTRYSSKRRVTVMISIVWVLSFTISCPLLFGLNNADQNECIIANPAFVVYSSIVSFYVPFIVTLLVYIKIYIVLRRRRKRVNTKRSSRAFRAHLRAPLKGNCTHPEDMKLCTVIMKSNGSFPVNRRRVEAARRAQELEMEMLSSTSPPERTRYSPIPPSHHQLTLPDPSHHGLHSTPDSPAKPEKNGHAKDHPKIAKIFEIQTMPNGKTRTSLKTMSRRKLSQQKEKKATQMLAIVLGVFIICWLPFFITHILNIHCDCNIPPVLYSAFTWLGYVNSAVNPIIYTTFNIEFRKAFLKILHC

Structure (SMILES): CN(C)CCNC1=Nc2cccnc2Nc2ccc(Cl)cc21
- EC50 (Salmonella typhimurium [1]): 6.09 µM
- selectivity ratio [2]: 26.1
- CC50 at 24 h [3]: 159 µM

Structure (SMILES): O=C(O)c1cn(C2CC2)c2cc(N3CCNCC3)c(F)cc2c1=O [CIPROFLOXACIN]
- EC50 (Salmonella typhimurium [1]): 0.06 µM

Structure (SMILES): c1ccc2c(c1)N=C(NCCN1CCCCC1)c1ccccc1N2
- EC50 (Salmonella typhimurium [1]): 3.7 µM
- selectivity ratio [2]: 29.8
- CC50 at 24 h [3]: 110 µM

Structure (SMILES): Clc1ccc2c(c1)C(NCCN1CCNCC1)=Nc1ccccc1O2
- EC50 (Salmonella typhimurium [1]): 0.3 µM
- selectivity ratio [2]: 75
- CC50 at 24 h [3]: 22.5 µM

Structure (SMILES): CN1CCN(C2=Nc3ccccc3Oc3ccc(Cl)cc32)CC1 [LOXAPINE]
- EC50 (Salmonella typhimurium [1]): 5.77 µM
- selectivity ratio [2]: 19.1
- CC50 at 24 h [3]: 110 µM

Structure (SMILES): c1ccc2c(c1)N=C(NCCN1CCNCC1)c1ccccc1N2
- EC50 (Salmonella typhimurium [1]): > 30 µM
- CC50 at 24 h [3]: 128 µM

Structure (SMILES): c1ccc2c(c1)N=C(NCCCN1CCCC1)c1ccccc1N2
- EC50 (Salmonella typhimurium [4]): 1.27 µM
- EC50 (Salmonella typhimurium [5]): 0.42 µM
- Activity (RAW264.7): Non-Toxic
- EC50 (Salmonella typhimurium [6]): 0.52 µM
- CC50 [7]: > 180 µM
- EC50 (Yersinia enterocolitica): 0.93 µM
- CC50 (THP-1 [8]): 153 µM
- EC50 (Salmonella typhimurium [9]): 2.85 µM
- EC50 (Salmonella typhimurium [10]): 5.97 µM
- EC50 (Salmonella Typhi): 0.55 µM
- EC50 (Listeria monocytogenes): 0.6 µM
- EC50 (Salmonella typhimurium [11]): 2.49 µM
- Activity [12]: inactive
- EC50 (Salmonella typhimurium [13]): 1.02 µM
- EC50 (Salmonella typhimurium [14]): 0.38 µM
- CC50 (J774.1): 86.8 µM
- EC50 (Salmonella typhimurium [1]): 0.4 µM
- CC50 (THP-1 [15]): 134 µM
- Activity (Salmonella typhimurium [16]): inactive
- EC50 (Salmonella typhimurium [17]): 2.28 µM
- selectivity ratio [2]: 272
- CC50 at 24 h [18]: 92.5 µM
- CC50 at 24 h [3]: 109 µM
- CC50 (HCT-116): > 180 µM
- CC50 (HT-29): > 180 µM

Structure (SMILES): Cc1cc2c(s1)Nc1ccccc1N=C2NCCN1CCNCC1
- EC50 (Salmonella typhimurium [1]): 4.17 µM
- selectivity ratio [2]: 24.6
- CC50 at 24 h [3]: 103 µM

Structure (SMILES): Cc1cc2c(s1)Nc1ccccc1N=C2NCCCN1CCCC1
- EC50 (Salmonella typhimurium [1]): 1.14 µM
- selectivity ratio [2]: 67.3
- CC50 at 24 h [3]: 76.8 µM

Structure (SMILES): CN(C)CCNC1=Nc2ccccc2Nc2ccccc21
- EC50 (Salmonella typhimurium [1]): 15.2 µM
- selectivity ratio [2]: 19.7
- CC50 at 24 h [3]: 299 µM

Structure (SMILES): Clc1ccc2c(c1)C(NCCN1CCCCC1)=Nc1cccnc1N2
- EC50 (Salmonella typhimurium [1]): 5.67 µM
- selectivity ratio [2]: 10.9
- CC50 at 24 h [3]: 61.9 µM

Structure (SMILES): Cc1cc2c(s1)Nc1ccccc1N=C2NCCN(C)C
- EC50 (Salmonella typhimurium [1]): 1.48 µM
- selectivity ratio [2]: 85.3
- CC50 at 24 h [3]: 126 µM

Structure (SMILES): Clc1ccc2c(c1)C(NCCN1CCNCC1)=Nc1cccnc1N2
- EC50 (Salmonella typhimurium [1]): 8.82 µM
- selectivity ratio [2]: 13.9
- CC50 at 24 h [3]: 123 µM

Structure (SMILES): Cc1cc2c(s1)Nc1ccccc1N=C2NCCN1CCCCC1
- EC50 (Salmonella typhimurium [1]): 2.36 µM
- selectivity ratio [2]: 16.5
- CC50 at 24 h [3]: 38.9 µM

Structure (SMILES): Clc1ccc2c(c1)C(NCCCN1CCCC1)=Nc1cccnc1N2
- EC50 (Salmonella typhimurium [1]): 4.24 µM
- selectivity ratio [2]: 23.8
- CC50 at 24 h [3]: 101 µM

Structure (SMILES): Cc1cc2c(s1)Nc1ccccc1N=C2N1CCN(C)CC1 [OLANZAPINE]
- EC50 (Salmonella typhimurium [1]): 5.4 µM
- selectivity ratio [2]: 36.7
- CC50 at 24 h [3]: 198 µM
